Compound activity (PubChem)
PG9 Ab binder: small molecules binding HIV-1 gp120 antibody PG9; TR-FRET gp120-PG9 antibody binding; inhibition, % at 6.7 µM; 360,000 tested, 0.43% active; AID 624416; in the data active = inhibition above about 8.5%
MIN6 prolif: induces beta-cell replication in MIN6 cells. MIN6 cells proliferation, ATPlite luminescence, 48 h; cells starved in 0.2% serum; 100% = growth in 10% serum. 330,000 tested, 0.29% active. proliferation, % at 10 µM;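 active = compounds whose signal lies at least 3.5 SD above the mean of all wells on their plate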
TAG inh: triacylglycerol accumulation inhibition. inhibition, % at 12.5 µM. AID 651582. 230,000 tested, 0.66% active. H9c2 cells, Nile Red lipid (TAG) fluorescence; cells loaded with 200 µM oleic acid;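 active = pattern-corrected inhibition of lipid staining of at least 50% with the nuclear-stain viability signal not falling by more than 50%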
hiPSC survival: enhancers of human iPSC single-cell survival. hiPSC single-cell survival, ATPlite luminescence; 100% = ROCK inhibitor wells, 0% = DMSO. survival enhancement, % at 20 µM. 360,000 tested, 0.044% active. AID 602274; in the data active = survival enhancement above about 18%;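 note: cells exposed to compounds for 16 hours before the ATP read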
T cruzi repl: blocks replication of Trypanosoma cruzi; T. cruzi beta-gal in NIH3T3, luminescence, 90 h; inhibition, % (no concentration beside the values); 300,000 tested, 1.4% active;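 active = mean inhibition across valid replicates above about 55%, limit read from the data; inconclusive = mean below that limit but half or more replicates reach it; inactive = mean below it, under half of replicates reach it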;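 note: signal also drops with host cell toxicity which is not excluded here; higher percent means less beta-gal luminescence so fewer parasites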
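assay system = mouse NIH/3T3 fibroblasts infected with β-gal-expressing T. cruzi Tulahuen C4 | input = 5,000 NIH/3T3 host cells per well | buffer or medium = DMEM plus 2% FBS | timing = 3 h host attachment, then at least 90 h co-culture | measured by = GalScreen luminescence, 60 min | evaluation = luminescence reflecting intracellular parasite burden, expressed as percent inhibition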
Rev-erbA mod: Rev-erb alpha (human) modulation; P20393; Rev-erbα–FITC-DNA binding, fluorescence polarization, 90 min; activity, % at 10 µM; 370,000 tested, 0.79% active; AID 1259318;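 active = activity above about 14%, limit read from the data; passing the limit was not always enough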
Target sequence (P20393 whole entry, looked up): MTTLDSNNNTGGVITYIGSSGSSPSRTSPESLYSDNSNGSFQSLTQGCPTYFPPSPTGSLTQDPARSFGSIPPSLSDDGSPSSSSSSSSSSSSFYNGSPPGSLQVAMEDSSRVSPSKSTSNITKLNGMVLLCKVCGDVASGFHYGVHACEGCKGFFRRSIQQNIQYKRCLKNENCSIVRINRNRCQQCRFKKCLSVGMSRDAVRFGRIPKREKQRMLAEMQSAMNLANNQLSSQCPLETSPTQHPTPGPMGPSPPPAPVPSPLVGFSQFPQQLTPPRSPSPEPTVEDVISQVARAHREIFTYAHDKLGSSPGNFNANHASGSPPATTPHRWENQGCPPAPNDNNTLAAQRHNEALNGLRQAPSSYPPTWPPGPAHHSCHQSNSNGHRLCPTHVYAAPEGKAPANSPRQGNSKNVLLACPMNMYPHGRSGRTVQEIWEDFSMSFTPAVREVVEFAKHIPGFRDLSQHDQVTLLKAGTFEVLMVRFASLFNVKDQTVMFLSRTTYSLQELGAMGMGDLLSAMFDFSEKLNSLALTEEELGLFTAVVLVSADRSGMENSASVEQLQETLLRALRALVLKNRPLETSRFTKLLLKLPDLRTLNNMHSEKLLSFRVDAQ
PG9 bind confirm: PG9 antibody binding, confirmed; shares compounds with PG9 Ab binder; TR-FRET PG9 antibody binding, biochemical; inhibition, % at 6.7 µM; 1,500 tested, 90% active; AID 651571; in the data active = inhibition above about 9%
PGV04 Ab binding: counter-screen for PG9 binders: binding control antibody PGV04 | shares compounds with PG9 Ab binder | TR-FRET PGV04 antibody-gp120 binding, biochemical | inhibition, % at 6.7 µM | 1,500 tested, 95% active; in the data active = inhibition above about 9.5%
H9c2 TAG conf: triacylglycerol accumulation inhibition, confirmation | 990 tested, 71% active | H9c2 lipid accumulation, Nile Red fluorescence; cells loaded with 200 µM oleic acid | AID 651629 | shares compounds with TAG inh | inhibition, % at 12.5 µM;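 active = mean inhibition across replicates of 40% or more; inactive = mean inhibition below 40%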
Rev-erbA confirm: confirmation of modulators of human Rev-erb alpha DNA binding; shares compounds with Rev-erbA mod; Rev-erb alpha FITC-DNA binding, fluorescence polarization, 90 min; activation, % at 25 µM; 3,000 tested, 61% active; AID 1259319;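 active = activation at or above a set limit, or at least 3 SD above the negative control mean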
RORg counter: RORgamma DNA-binding activity, dose-response counter-screen. shares compounds with Rev-erbA mod. purified RORgamma protein-FITC-DNA binding, fluorescence polarization. IC50, µM. 910 tested, 8% active;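 active = Compounds whose fitted half-maximal concentration for disrupting protein-DNA binding is below 10 micromolar; the record names Rev-erb in its text, so the target is in doubt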
Of the large screens only hits and unclear results are named; the others gave an inactive call (follow-up assays come after a bar, where shown). Most compounds without a hit are left out; they make up all but 2.9% or so of the library.

CCCCOCCCN1C(C)=CC(=C2C(=O)NC(=S)NC2=O)C=C1C	Rev-erbA mod 41 | Rev-erbA confirm inactive
O=c1cc(C(F)(F)F)c2cc3c4c(c2o1)CCCN4CCC3	none
O=c1[nH]c(O)c(C=Nc2ccc(Cl)c(C(F)(F)F)c2)c(=O)[nH]1	none (no result: TAG inh)
Cn1nc(-c2ccc(OCC(=O)N3CCN(Cc4ccccc4)CC3)cc2)c2ccccc2c1=O	none (no result: TAG inh)
NCCNc1ccc([N+](=O)[O-])c2cccnc12	T cruzi repl inconclusive
CN1C(=O)C(=Cc2ccc(N3CCOCC3)o2)C(=O)N(C)C1=O	Rev-erbA mod 41 (no result: TAG inh) | Rev-erbA confirm 44 | RORg counter inactive
c1cc(CNCCc2ccc3c(c2)OCO3)ccn1	none (no result: TAG inh)
O=C1NC(=O)N(c2ccc3c(c2)OCO3)C(=O)/C1=C\c1ccc(N2CCCCC2)o1	Rev-erbA mod 26 (no result: TAG inh) | Rev-erbA confirm 26
O=c1c(C=NCc2cccs2)c(O)n(C2CCCCC2)c(=O)n1C1CCCCC1	Rev-erbA mod 63 | Rev-erbA confirm inactive
COc1cc2c(c(OC)c1OC)-c1ccc(O)cc1C(NC(C)=O)CC2 (stereo not drawn)	TAG inh 52 (no result: MIN6 prolif, T cruzi repl) | H9c2 TAG conf 58
CNCC(=O)c1ccc(O)c(O)c1	none (no result: MIN6 prolif, T cruzi repl)
O=c1[nH]c(=S)[nH]c(O)c1N=Nc1ccc2c(c1)OCCO2	Rev-erbA mod 30 | Rev-erbA confirm 25
CN(C)CCN=Cc1c(O)n(Cc2ccc3c(c2)OCO3)c(=S)[nH]c1=O	none
CCCCCn1c(=O)c(C(=O)Nc2ccccn2)c(O)c2ccccc21	none (no result: TAG inh)
O=c1c(C=NCCN2CCNCC2)c(O)n(C2CCCCC2)c(=O)n1C1CCCCC1	none (no result: PG9 Ab binder, TAG inh, Rev-erbA mod)
CCCCCn1c(=O)c(C(=O)Nc2ccccc2)c(O)c2ccccc21	Rev-erbA mod 21 (no result: TAG inh) | Rev-erbA confirm inactive
COc1ccc(N=Nc2c(O)[nH]c(=S)[nH]c2=O)cc1	Rev-erbA mod 27 | Rev-erbA confirm 19
CCCCCCn1c(=O)c(C(=O)Nc2cnccn2)c(O)c2ccccc21	Rev-erbA mod 14 | Rev-erbA confirm inactive
O=c1[nH]c(=S)[nH]c(O)c1N=Nc1ccc2c(c1)OCO2	none
O=[N+]([O-])c1ccc(N2CCCCCC2)c2nonc12	Rev-erbA mod 56 (no result: TAG inh) | Rev-erbA confirm 49 | RORg counter 4.1
COCCCn1c(N)c(C(=O)Nc2ccccc2)c2nc3ccccc3nc21	TAG inh 59 | H9c2 TAG conf 72
Cc1ccnc(-n2c(C)nc3ccccc3c2=O)c1	none
COC(=O)C1=C(c2ccc(OCc3ccccc3)cc2)C[C@@H]2CC[C@H]1N2C(=O)NCc1ccc(OC)c(OC)c1	TAG inh 53 (no result: T cruzi repl) | H9c2 TAG conf inactive
COc1ccc(CC2c3cc(OC)c(OC)cc3CCN2C)cc1OC (stereo not drawn)	none (no result: TAG inh)
Cc1ccccc1N1C(=O)NC(=O)/C(=C/c2ccc(N3CCOCC3)o2)C1=O	none
O=C1NC(=S)SC1=Cc1ccc(N(CCCl)CCCl)cc1	Rev-erbA mod 24 (no result: MIN6 prolif, T cruzi repl) | Rev-erbA confirm 20
Cc1cc(OCC(=O)NCc2ccncc2)c2c3c(c(=O)oc2c1)CCC3	none (no result: TAG inh)
O=C1Nc2ccccc2C(c2ccccc2)=NC1O (stereo not drawn)	none (no result: TAG inh)
CC(=O)OC12COC1CC(O)C1(C)C(=O)C(O)C3=C(C)C(O)CC(O)(C(OC(=O)c4ccccc4)C21)C3(C)C (stereo not drawn)	TAG inh 65 (no result: MIN6 prolif, T cruzi repl) | H9c2 TAG conf 85
CCC(C)NC(=O)c1c(N)n(CCCOC)c2nc3ccccc3nc12 (stereo not drawn)	none (no result: TAG inh)
CC12CN3CC(C)(CN(C1)C3c1cccs1)C2O (stereo not drawn)	none (no result: TAG inh)
O=[N+]([O-])c1ccc(NCc2ccccc2)c2nonc12	Rev-erbA mod 38 (no result: TAG inh, hiPSC survival) | Rev-erbA confirm 52 | RORg counter 4.1
COc1ccc(C[C@@H]2c3cc(O)c(OC)cc3CCN2C)cc1O	TAG inh 68 | H9c2 TAG conf inactive
CC(=O)Nc1ccccc1C(=O)OCC(=O)c1ccc2c(c1)OCCO2	none (no result: TAG inh)
O=c1[nH]c(=S)[nH]c(O)c1N=Nc1ccc(OC(F)F)cc1	none
Cc1cc2c(C(F)(F)F)cc(=O)oc2c2c1NCCC2	Rev-erbA mod 17 (no result: TAG inh) | Rev-erbA confirm 17
CCCCOC(=O)COc1cc(C)cc2oc(=O)c3c(c12)CCC3	Rev-erbA mod 26 | Rev-erbA confirm inactive
CC1=CC(=C2C(=O)NC(=S)NC2=O)C=C(C(F)(F)F)N1Cc1ccccc1	TAG inh 54 | H9c2 TAG conf inactive
CN1C(=O)C(=Cc2ccc(N3CCCCCC3)o2)C(=O)N(C)C1=S	Rev-erbA mod 39 (no result: T cruzi repl) | Rev-erbA confirm 60 | RORg counter inactive
COc1ccc(-n2c(=S)[nH]c3ccc(C)cc3c2=O)cc1	PG9 Ab binder 41, Rev-erbA mod 52 (no result: MIN6 prolif, T cruzi repl) | PG9 bind confirm 35 | PGV04 Ab binding 39 | Rev-erbA confirm 19
Cc1ccc(OP2(=O)Nc3cc(C)c(C)cc3S2)cc1 (stereo not drawn)	none (no result: MIN6 prolif, T cruzi repl)
COC(=O)Cn1cc(C=C2C(=O)N(C)C(=O)N(C)C2=O)c2ccccc21	PG9 Ab binder 24 (no result: TAG inh, hiPSC survival) | PG9 bind confirm 39 | PGV04 Ab binding 53
CN(c1ccc(O)cc1)c1ccc([N+](=O)[O-])c2nonc12	Rev-erbA mod 25 (no result: MIN6 prolif, T cruzi repl) | Rev-erbA confirm 30 | RORg counter inactive
O=C(Cn1cc(C(=O)c2ccccc2F)c2ccccc21)NCc1ccco1	PG9 Ab binder 17 (no result: TAG inh) | PG9 bind confirm 15 | PGV04 Ab binding 37
O=c1[nH]c(=S)n(Cc2ccc(F)cc2)c(O)c1C=NCc1ccc2c(c1)OCO2	Rev-erbA mod 25 | Rev-erbA confirm inactive
CCC1(C)CN(S(=O)(=O)OCC(Cl)(Cl)Cl)C(=O)N1 (stereo not drawn)	none
CCN1CCC2(CC1)NC(CO)(CO)CO2	none
CC(=O)OC1N=C(c2ccccc2)c2ccccc2NC1=O (stereo not drawn)	none (no result: TAG inh)
COc1cccc(N=Nc2c(O)[nH]c(=S)[nH]c2=O)c1	TAG inh 57 | H9c2 TAG conf 47
O=C(CN1CCCCC1)c1cccc(Br)c1	none (no result: TAG inh)
O=[N+]([O-])c1ccc(N2CCCCC2)c2ncccc12	none
